Source: ChEMBL document CHEMBL3797057, “Synthesis and bioevaluation of substituted chalcones, coumaranones and other flavonoids as anti-HIV agents” (Bioorg Med Chem, 2016)
The source made the active and inactive calls. No cut-off for these calls is given here.

Tests used:
[1] = system: Human immunodeficiency virus 1; experiment: Antiviral activity against HIV1 BAL infected in human TZM-bl cells assessed as inhibition of viral infection; type: functional, organism-based; details: for IC50: Human immunodeficiency virus 1, BAL
Method in brief: (§1)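 TZM-bl cells seeded at 6 × 10^4 cells/ml (6000 cells/well), left overnight, then at 50-60% confluence treated in triplicate with compound in D10 or DMSO vehicle. After 5 min, HIV-1 added at 60 TCID50/0.1mL (MOI=0.01). After 24 h at 37°C/5% CO2, cells lysed for Bright Glo luciferase. Inhibition is % reduction in RLU versus virus+DMSO control, with no-virus wells as baseline.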

[2] = Cytotoxicity against human TZM-bl cells assessed as decrease in cell viability at IC50 by CytoTox Glo assay relative to control; type: cell-based
[3] = system: Human immunodeficiency virus 1; experiment: Antiviral activity against HIV1 infected in human TZM-bl cells assessed as inhibition of viral infection at 10 uM preincubated with cells for 5 mins followed by viral infection measured after 24 hrs by Bright Glo luciferase reporter gene assay relative to control; type: functional; details: for inhibition at 10 µM: Human immunodeficiency virus 1, TZM-bl
Method in brief: (§2)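 TZM-bl cells at 50-60% confluence, in D10 medium, were pre-treated in triplicate with 10 µM compound or DMSO vehicle, for 5 min or 3 h. Virus was then added at 60 TCID50/0.1mL (MOI=0.01). After 24 h the cells were lysed for luciferase, read over 5 s/well. Result is % reduction in relative light units versus the virus+DMSO control.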

[4] = Cytotoxicity against human TZM-bl cells assessed as inhibition of cell viability at 10 uM by CytoTox Glo assay relative to control; type: cell-based; details: for inhibition (INH): tzm, 10 µM; for cytotoxicity at 10 µM: TZM-bl cells, read-out: INH
Method in brief: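 Replicate dishes of treated TZM-bl cells (50-60% confluent, compound at 10 µM in D10, triplicate) assayed with CytoTox Glo for dead and total cell numbers. Result is % difference in live-cell luminescence versus matched DMSO vehicle control.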

[5] = Cytotoxicity against human PM1 cells assessed as inhibition of cell viability at 10 uM by trypan blue dye exclusion method relative to control; type: cell-based; details: read-out: INH
Method in brief: (§3)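 PM1 cells (1.5 × 10^5/0.1 mL) kept in R20 with compound or matched DMSO vehicle over the 5-day BaL propagation assay (10 min pre-treatment, 2 h infection, wash, re-treatment). Viability monitored by trypan blue dye exclusion.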

[6] = Cytotoxicity against human TZM-bl cells assessed as decrease in cell metabolic activity up to 10 uM by MTT reduction assay; type: ADME, cell-based
Method in brief: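 Confluent TZM-bl cells exposed to compound up to 10 µM or matched vehicle; cell metabolic activity monitored by MTT reduction assay. Mean ± SEM, n=3.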

[7] = Cytotoxicity against human PM1 cells assessed as inhibition of cell viability at 5 uM by trypan blue dye exclusion method relative to control; type: cell-based; details: for cytotoxicity at 5 µM: PM1 cells, read-out: INH; for inhibition (INH): pm1, 5 µM; method in brief: as §3
[8] = system: Human immunodeficiency virus 1; experiment: Antiviral activity against HIV1 93UG067 clinical isolate infected in human TZM-bl cells assessed as inhibition of viral infection; type: functional, organism-based; method in brief: as §1
[9] = system: Human immunodeficiency virus 1; experiment: Antiviral activity against HIV1 93UG070 clinical isolate infected in human TZM-bl cells assessed as inhibition of viral infection; type: functional, organism-based; method in brief: as §1
[10] = system: Human immunodeficiency virus 1; experiment: Antiviral activity against HIV1 BAL infected in human PM1 cells assessed as inhibition of viral propagation at 5 uM preincubated with cells for 10 mins followed by viral infection measured after 2 hrs by p24 ELISA relative to control; type: functional; details: for inhibition at 5 µM: Human immunodeficiency virus 1, BAL
Method in brief: (§4)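 PM1 cells (1.5 × 10^5/0.1 mL) in R20 (RPMI 1640, 20% FBS, 10mM HEPES) given compound or matched DMSO 10 min, then infected with HIV-1 BaL at 150 TCID50/0.1 mL (MOI=0.001) for 2 h. Cells washed, resuspended in fresh R20 with compound or vehicle. Supernatants taken day 3; culture continued to day 5, supernatant assayed for HIV p24 by ELISA.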

[11] = system: Human immunodeficiency virus 1; experiment: Antiviral activity against HIV1 infected in human TZM-bl cells assessed as inhibition of viral infection at 10 uM preincubated with cells for 3 hrs followed by viral infection measured after 24 hrs by Bright Glo luciferase reporter gene assay relative to control; type: functional; details: Human immunodeficiency virus 1, TZM-bl; method in brief: as §2
[12] = system: Human immunodeficiency virus 1; experiment: Antiviral activity against HIV1 92UG029 clinical isolate infected in human TZM-bl cells assessed as inhibition of viral infection; type: functional, organism-based; method in brief: as §1
[13] = system: Human immunodeficiency virus 1; experiment: Antiviral activity against HIV1 BAL infected in human PM1 cells assessed as inhibition of viral propagation at 10 uM preincubated with cells for 10 mins followed by viral infection measured after 2 hrs by p24 ELISA relative to control; type: functional; details: for inhibition at 10 µM: Human immunodeficiency virus 1, BAL; method in brief: as §4
CHO = experiment: Cytotoxicity against CHO cells assessed as decrease in cell proliferation after 48 hrs by MTS assay; type: cell-based, Cricetulus griseus
Method in brief: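 CHO cells plated at 10,000 cells/mL, in triplicate, incubated overnight. Compound then added from DMSO stock, final DMSO <1%. After 48 h at 37°C in 5% CO2, MTS reagent was added for 4 h and absorbance read at 490 nm. IC50 taken from the plot of relative A490 versus concentration.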

[14] = Cytotoxicity against human PM1 cells assessed as cell viability at 10 uM by trypan blue dye exclusion method relative to control; type: cell-based; details: read-out: Activity; method in brief: as §3

COc1ccccc1-c1oc2ccccc2c(=O)c1O
IC50 [1]: 30.4 µM
Activity [2]: Non-toxic
inhibition at 10 µM [3]: 21.3%
inhibition (INH) [4]: Not Active

COc1ccc(Br)cc1/C=C/C(=O)c1c(O)cccc1OCc1ccccc1
inhibition [1]: Dose-dependent effect
IC50 [1]: 4.7 µM
cytotoxicity at 10 µM [5]: 61.7%
Activity [6]: Non-toxic
cytotoxicity at 5 µM [7]: 0.6%
Activity [2]: Non-toxic
inhibition [8]: Dose-dependent effect
inhibition at 10 µM [3]: 86.5%
inhibition [9]: Dose-dependent effect
inhibition at 5 µM [10]: 80%
cytotoxicity at 10 µM [4]: 23.4%
inhibition at 10 µM [11]: 90.5%
inhibition [12]: Dose-dependent effect
inhibition at 10 µM [13]: 99.9%

COc1ccc(Br)cc1/C=C/C(=O)c1ccccc1O
cytotoxicity at 10 µM [4]: 62.6%

COc1ccccc1-c1cc(=O)c2c(O)cccc2o1
IC50 [1]: 4.4 µM
Activity [2]: 42%
inhibition at 10 µM [3]: 83.8%
cytotoxicity at 10 µM [4]: 44.5%

COc1ccc(Cl)cc1/C=C/C(=O)c1ccccc1O
cytotoxicity at 10 µM [4]: 99.5%

CCOc1ccc(Cl)cc1/C=C1\Oc2cccc(OCc3ccccc3)c2C1=O
inhibition at 10 µM [3]: 15.7%
inhibition (INH) [4]: Not Active

CCCCCCCCOc1ccc(Br)cc1/C=C/C(=O)c1c(O)cccc1OCc1ccccc1
inhibition at 10 µM [3]: < 10%
inhibition at 10 µM [11]: 27.9%

COc1ccc(Br)cc1/C=C/C(=O)c1ccc2ccccc2c1O
IC50 [1]: 20 µM
Activity [2]: 90%
cytotoxicity at 10 µM [4]: 19.9%

COc1cc(OC)c(-c2oc3ccccc3c(=O)c2O)cc1Br
inhibition at 10 µM [3]: 43.6%
inhibition (INH) [4]: Not Active

CCOc1ccc(Cl)cc1-c1oc2ccccc2c(=O)c1O
IC50 [1]: 12.6 µM
cytotoxicity at 10 µM [5]: 25.8%
Activity [2]: 20%
cytotoxicity at 10 µM [4]: 21.9%
inhibition at 10 µM [11]: 54.1%
inhibition [13]: inactive

COc1ccccc1/C=C/C(=O)c1c(O)cccc1OCc1ccccc1
IC50 (CHO; cho): ND(toxic)

COc1cc(OC)c(/C=C/C(=O)c2ccccc2O)cc1Br
inhibition at 10 µM [3]: 28.6%
cytotoxicity at 10 µM [4]: 1.9%

COc1ccc(Br)cc1-c1cc(=O)c2c(O)cccc2o1
cytotoxicity at 10 µM [4]: 34.8%

COc1ccc(C)cc1-c1oc2ccccc2c(=O)c1O
cytotoxicity at 10 µM [4]: 4.8%

CCOc1ccc(Br)cc1/C=C/C(=O)c1ccccc1O
cytotoxicity at 10 µM [4]: 51.9%

COc1ccc(I)cc1/C=C/C(=O)c1ccccc1O
inhibition at 10 µM [3]: 99.7%
cytotoxicity at 10 µM [4]: 99.6%

CCOc1ccc(Br)cc1/C=C1\Oc2cccc(OCc3ccccc3)c2C1=O
inhibition at 10 µM [3]: 12.6%
cytotoxicity at 10 µM [4]: 8.4%

COc1ccc(Br)cc1-c1oc2ccccc2c(=O)c1O
IC50 [1]: 43.7 µM
Activity [2]: Non-toxic
inhibition at 10 µM [3]: 22.4%
inhibition (INH) [4]: Not Active

COc1cc(Br)cc(-c2oc3ccccc3c(=O)c2O)c1OC
IC50 [1]: 30.9 µM
Activity [2]: Non-toxic
inhibition at 10 µM [3]: 25.9%
inhibition (INH) [4]: Not Active

COc1ccccc1/C=C/C(=O)c1ccccc1O
inhibition [3]: inactive
cytotoxicity at 10 µM [4]: 16.5%

COc1ccc(Br)cc1-c1cc(=O)c2ccccc2o1
cytotoxicity at 10 µM [4]: 23.6%

CCOc1ccc(Cl)cc1/C=C/C(=O)c1ccccc1O
inhibition at 10 µM [3]: 86.1%
cytotoxicity at 10 µM [4]: 86.4%

CCOc1ccc(Br)cc1/C=C/C(=O)c1c(O)cccc1OCc1ccccc1
inhibition (INH) [7]: Not Active
inhibition at 10 µM [3]: 60.2%
inhibition at 5 µM [10]: 72.2%
inhibition (INH) [4]: Not Active
inhibition at 10 µM [11]: 89.9%
viability at 10 µM [14]: 96.8%
inhibition at 10 µM [13]: 92.3%

CCOc1ccc(Cl)cc1/C=C/C(=O)c1c(O)cccc1OCc1ccccc1
cytotoxicity at 10 µM [5]: 12.3%
inhibition (INH) [7]: Not Active
inhibition at 10 µM [3]: 64.8%
inhibition at 5 µM [10]: 65.8%
cytotoxicity at 10 µM [4]: 8.7%
inhibition at 10 µM [11]: 79%
inhibition at 10 µM [13]: 95.8%

COc1ccc(C)cc1/C=C/C(=O)c1ccccc1O
cytotoxicity at 10 µM [4]: 46.9%

COc1cc(Br)cc(/C=C/C(=O)c2ccccc2O)c1OC
cytotoxicity at 10 µM [4]: 72.3%

COc1ccc(Br)cc1-c1cc(=O)c2c(OCc3ccccc3)cccc2o1
IC50 [1]: 42.3 µM
Activity [2]: Non-toxic
inhibition at 10 µM [3]: 16.4%
cytotoxicity at 10 µM [4]: 6.5%

COc1ccccc1-c1cc(=O)c2ccccc2o1
cytotoxicity at 10 µM [4]: 39.5%

COc1ccc(Br)cc1C1CC(=O)c2ccccc2O1 (centres undefined)
inhibition (INH) [4]: Not Active

COc1ccc(Cl)cc1-c1oc2ccccc2c(=O)c1O
cytotoxicity at 10 µM [4]: 23.5%

COc1ccc(Br)cc1/C=C/C(=O)c1c(O)cccc1OC
cytotoxicity at 10 µM [4]: 90.4%

CCOc1ccc(Br)cc1-c1oc2ccccc2c(=O)c1O
IC50 [1]: 10.4 µM
cytotoxicity at 10 µM [5]: 23.1%
cytotoxicity at 5 µM [7]: 16.5%
Activity [2]: Non-toxic
inhibition at 10 µM [3]: 51.7%
inhibition [10]: inactive
inhibition (INH) [4]: Not Active
inhibition at 10 µM [11]: 54.9%
inhibition at 10 µM [13]: 1.3%

COc1ccc(I)cc1-c1oc2ccccc2c(=O)c1O
cytotoxicity at 10 µM [4]: 15.3%

COc1ccc(Br)cc1/C=C1\Oc2cccc(OC)c2C1=O
IC50 (CHO; Cricetulus griseus, CHO, 48 h, read-out: IC50): 17.3 µM
inhibition at 10 µM [3]: 9.2%
cytotoxicity at 10 µM [4]: 0.2%
